{"source": "ChEMBL document CHEMBL1148441", "about": "“Simple, short peptide derivatives of a sulfonylindolecarboxamide (L-737,126) active in vitro against HIV-1 wild type and variants carrying non-nucleoside reverse transcriptase inhibitor resistance mutations” (J Med Chem, 2004)", "key": {"[1]": {"experiment": "Selectivity index (Ratio of CC50/EC50).", "assay_type": "functional", "summary_of_the_method": "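Ratio of CC50 (MTT viability of mock-infected MT-4 cells) to EC50 (MTT protection of MT-4 cells from cytopathicity of HIV-1 IIIB, inoculum giving complete cytopathicity at day 4, 37 °C); both run in parallel on the same compound dilution series.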"}, "[2]": {"system": "Human immunodeficiency virus 1", "experiment": "Inhibition of Efavirenz resistant HIV-1 (Y181C) induced cytopathicity in MT-4 cells.", "assay_type": "functional, organism-based", "conditions": "Human immunodeficiency virus 1, MT4", "summary_of_the_method": "(§1)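 MT-4 cells (1×10^4/well) with test compound dilutions (from 200 mM DMSO stock) infected with mutant HIV-1 at a CCID50 dose causing complete cytopathicity by day 4, 37 °C; viability by MTT. Y181C from clinical isolate passaged under nevirapine; K103N–Y181C from IIIB passaged under BI-RG 587. EC50 = 50% protection; mean of three experiments.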"}, "[3]": {"system": "Human immunodeficiency virus 1", "experiment": "Inhibition of HIV-1 (IIIB) induced cytopathicity in MT-4 cells.", "assay_type": "functional, organism-based", "conditions": "Human immunodeficiency virus 1, MT4", "summary_of_the_method": "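HIV-1 IIIB (from persistently infected H9/IIIB supernatant) added to MT-4 cells (1×10^4/well) with graded compound concentrations, dose set to give full cytopathicity by day 4, 37 °C. Cell viability read by MTT; EC50 = concentration giving 50% protection. Mean of three experiments.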"}, "MT4": {"system": "MT4", "experiment": "In vitro cytotoxicity against mock infected MT-4 cells.", "assay_type": "functional", "conditions": "Homo sapiens", "summary_of_the_method": "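Mock-infected MT-4 cells (1×10^4 per well) in RPMI 1640 with 10% FCS, 37 °C, 5% CO2, exposed to serial compound dilutions (DMSO stock 200 mM, diluted in medium), run in parallel with antiviral wells; viability read by MTT; CC50 = concentration reducing viability by 50%; means of three separate experiments, triplicate samples.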"}, "[4]": {"system": "Human immunodeficiency virus 1", "experiment": "In vitro reduction of p24 by 90% in Efavirenz resistant HIV-1 (K103R, V179D, P225H) infected C8166 cells.", "assay_type": "functional", "conditions": "Human immunodeficiency virus 1, C8166", "summary_of_the_method": "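C8166 cells (1×10^4/well) with compound dilutions infected with K103R–V179D–P225H HIV-1 (IIIB passaged in C8166 under efavirenz up to 2 μM), 37 °C; p24 antigen measured by immunoenzymatic kit alongside WT IIIB. EC90 = concentration cutting p24 by 90%; mean of three experiments.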"}, "[5]": {"system": "Human immunodeficiency virus 1", "experiment": "Inhibition of Efavirenz resistant HIV-1 (K103N-Y181C) induced cytopathicity in MT-4 cells.", "assay_type": "functional, organism-based", "conditions": "Human immunodeficiency virus 1, MT4", "summary_of_the_method": "as §1"}, "[6]": {"experiment": "In vitro concentration required to reduce the amount of p24 by 90% in WTIIIB infected C8166 cells", "assay_type": "functional", "conditions": "Homo sapiens", "summary_of_the_method": "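C8166 cells (1×10^4 per well) in RPMI 1640 with 10% FCS, exposed to serial compound dilutions (DMSO stock 200 mM, diluted in medium), then infected with HIV-1 IIIB from H9/IIIB supernatants, inoculum sized for complete cytopathicity at day 4; incubation at 37 °C; p24 measured by immunoenzymatic kit; EC90 = concentration cutting p24 by 90%; means of three experiments.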"}}}
{"smiles": "Cc1cc(C)cc(S(=O)(=O)c2c(C(=O)NC(C)C(N)=O)[nH]c3ccc(Cl)cc23)c1", "note": "(stereo not drawn)", "values": [{"measurement": "Ratio", "setting": "[1]", "result": 1330}, {"measurement": "EC50", "setting": "[2]", "result": 10, "unit": "nM"}, {"measurement": "EC50", "setting": "[3]", "result": 3, "unit": "nM"}, {"measurement": "CC50", "setting": "MT4", "result": 4000, "unit": "nM"}, {"measurement": "EC90", "setting": "[4]", "result": 40, "unit": "nM"}, {"measurement": "EC50", "setting": "[5]", "result": 700, "unit": "nM"}, {"measurement": "EC90", "setting": "[6]", "result": 4, "unit": "nM"}]}
{"smiles": "Cc1cc(C)cc(S(=O)(=O)c2c(C(=O)NCC(N)=O)[nH]c3ccc(Cl)cc23)c1", "values": [{"measurement": "Ratio", "setting": "[1]", "result": 5000}, {"measurement": "EC50", "setting": "[2]", "result": 30, "unit": "nM"}, {"measurement": "EC50", "setting": "[3]", "result": 6, "unit": "nM"}, {"measurement": "CC50", "setting": "MT4", "result": 30000, "unit": "nM"}, {"measurement": "EC90", "setting": "[4]", "result": 100, "unit": "nM"}, {"measurement": "EC50", "setting": "[5]", "result": 800, "unit": "nM"}, {"measurement": "EC90", "setting": "[6]", "result": 10, "unit": "nM"}]}
{"smiles": "Cc1cc(C)cc(S(=O)(=O)c2c(C(N)=O)[nH]c3ccc(Cl)cc23)c1", "values": [{"measurement": "Ratio", "setting": "[1]", "result": 3750}, {"measurement": "EC50", "setting": "[2]", "result": 30, "unit": "nM"}, {"measurement": "CC50", "setting": "MT4", "result": 15000, "unit": "nM"}, {"measurement": "EC90", "setting": "[4]", "result": 80, "unit": "nM"}, {"measurement": "EC50", "setting": "[5]", "result": 600, "unit": "nM"}, {"measurement": "EC90", "setting": "[6]", "result": 6, "unit": "nM"}]}
{"smiles": "NNC(=O)c1[nH]c2ccc(Cl)cc2c1S(=O)(=O)c1ccccc1", "values": [{"measurement": "Ratio", "setting": "[1]", "result": "> 10000"}, {"measurement": "EC50", "setting": "[2]", "result": 400, "unit": "nM"}, {"measurement": "CC50", "setting": "MT4", "result": "> 100000", "unit": "nM"}, {"measurement": "EC90", "setting": "[4]", "result": 3000, "unit": "nM"}, {"measurement": "EC50", "setting": "[5]", "result": "≥ 100000", "unit": "nM"}, {"measurement": "EC90", "setting": "[6]", "result": 20, "unit": "nM"}]}
{"smiles": "NC(=O)c1[nH]c2ccc(Cl)cc2c1S(=O)(=O)c1ccccc1", "note": "[L-737126]", "values": [{"measurement": "Ratio", "setting": "[1]", "result": 45000}, {"measurement": "EC50", "setting": "[2]", "result": 20, "unit": "nM"}, {"measurement": "CC50", "setting": "MT4", "result": 45000, "unit": "nM"}, {"measurement": "EC90", "setting": "[4]", "result": 900, "unit": "nM"}, {"measurement": "EC50", "setting": "[5]", "result": 8000, "unit": "nM"}, {"measurement": "EC90", "setting": "[6]", "result": 7, "unit": "nM"}]}
{"smiles": "CC(NC(=O)c1[nH]c2ccc(Cl)cc2c1S(=O)(=O)c1ccccc1)C(N)=O", "note": "(stereo not drawn)", "values": [{"measurement": "Ratio", "setting": "[1]", "result": 6400}, {"measurement": "EC50", "setting": "[2]", "result": 360, "unit": "nM"}, {"measurement": "EC50", "setting": "[3]", "result": 10, "unit": "nM"}, {"measurement": "CC50", "setting": "MT4", "result": 64000, "unit": "nM"}, {"measurement": "EC90", "setting": "[4]", "result": 3000, "unit": "nM"}, {"measurement": "EC50", "setting": "[5]", "result": 16000, "unit": "nM"}]}
{"smiles": "O=C1Nc2ccc(Cl)cc2[C@@](C#CC2CC2)(C(F)(F)F)O1", "note": "[EFAVIRENZ]", "values": [{"measurement": "CC50", "setting": "MT4", "result": 35000, "unit": "nM"}, {"measurement": "EC90", "setting": "[4]", "result": 1800, "unit": "nM"}, {"measurement": "EC90", "setting": "[6]", "result": 8, "unit": "nM"}]}
{"smiles": "NC(=O)CNC(=O)c1[nH]c2ccc(Cl)cc2c1S(=O)(=O)c1ccccc1", "values": [{"measurement": "Ratio", "setting": "[1]", "result": 5000}, {"measurement": "EC50", "setting": "[2]", "result": 180, "unit": "nM"}, {"measurement": "EC50", "setting": "[3]", "result": 13, "unit": "nM"}, {"measurement": "CC50", "setting": "MT4", "result": 65000, "unit": "nM"}, {"measurement": "EC90", "setting": "[4]", "result": 2700, "unit": "nM"}, {"measurement": "EC50", "setting": "[5]", "result": "> 20000", "unit": "nM"}]}
{"smiles": "Cc1cc(C)cc(S(=O)(=O)c2c(C(=O)NCC(=O)NN)[nH]c3ccc(Cl)cc23)c1", "values": [{"measurement": "Ratio", "setting": "[1]", "result": "> 10000"}, {"measurement": "EC50", "setting": "[2]", "result": 50, "unit": "nM"}, {"measurement": "EC50", "setting": "[3]", "result": 10, "unit": "nM"}, {"measurement": "CC50", "setting": "MT4", "result": "> 100000", "unit": "nM"}, {"measurement": "EC90", "setting": "[4]", "result": 1000, "unit": "nM"}, {"measurement": "EC50", "setting": "[5]", "result": 2000, "unit": "nM"}, {"measurement": "EC90", "setting": "[6]", "result": 30, "unit": "nM"}]}
{"smiles": "Cc1cc(C)cc(S(=O)(=O)c2c(C(=O)NC(C)C(=O)NN)[nH]c3ccc(Cl)cc23)c1", "note": "(stereo not drawn)", "values": [{"measurement": "Ratio", "setting": "[1]", "result": 666}, {"measurement": "EC50", "setting": "[2]", "result": 140, "unit": "nM"}, {"measurement": "EC50", "setting": "[3]", "result": 30, "unit": "nM"}, {"measurement": "CC50", "setting": "MT4", "result": 20000, "unit": "nM"}, {"measurement": "EC90", "setting": "[4]", "result": 700, "unit": "nM"}, {"measurement": "EC50", "setting": "[5]", "result": 4700, "unit": "nM"}, {"measurement": "EC90", "setting": "[6]", "result": 70, "unit": "nM"}]}
{"smiles": "Cc1ccnc2c1NC(=O)c1cccnc1N2C1CC1", "note": "[NEVIRAPINE]", "values": [{"measurement": "Ratio", "setting": "[1]", "result": "> 270"}, {"measurement": "EC50", "setting": "[2]", "result": "> 30000", "unit": "nM"}, {"measurement": "EC50", "setting": "[3]", "result": 400, "unit": "nM"}, {"measurement": "CC50", "setting": "MT4", "result": "> 100000", "unit": "nM"}, {"measurement": "EC90", "setting": "[4]", "result": "> 30000", "unit": "nM"}, {"measurement": "EC50", "setting": "[5]", "result": "> 30000", "unit": "nM"}, {"measurement": "EC90", "setting": "[6]", "result": 120, "unit": "nM"}]}
